Screening data deposited in PubChem BioAssay by several laboratories.
The list is not random: actives were taken first. Their share in the collection is about 9.6%.
PTEN del growth: growth suppression of PTEN-null HCT116, primary screen, cell-based, CellTiter-Glo | HCT116 PTEN-null viability, 60 h; stronger effect = lower value | viability, % at 10 µM | 140,000 compounds, 1.2% hits;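 active means viability at or below a set limit, 4 SD under the median of all tested compounds, cut at about 3.7% in these data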;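 further: PTEN knockout HCT116 line with beta catenin targeted HCT116 as companion control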
TNAP inh hi DEA: human TNAP enzyme inhibitors, primary screen, biochemical, luminescent, high phosphate acceptor level, uHTS; Alkaline phosphatase, tissue-nonspecific isozyme (Homo sapiens), P05186; purified TNAP, CDP-star luminescence, 1 M DEA; inhibition, % at 20 µM; 200,000 compounds, 0.03% hits; AID 1135, 2008;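 active means over 50% inhibition of tissue-nonspecific alkaline phosphatase at 20 µM in the single-dose screen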;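 further: plate controls were DMSO wells for no effect and EDTA-quenched wells as full inhibition for full effect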
Target sequence (P05186 whole entry, looked up): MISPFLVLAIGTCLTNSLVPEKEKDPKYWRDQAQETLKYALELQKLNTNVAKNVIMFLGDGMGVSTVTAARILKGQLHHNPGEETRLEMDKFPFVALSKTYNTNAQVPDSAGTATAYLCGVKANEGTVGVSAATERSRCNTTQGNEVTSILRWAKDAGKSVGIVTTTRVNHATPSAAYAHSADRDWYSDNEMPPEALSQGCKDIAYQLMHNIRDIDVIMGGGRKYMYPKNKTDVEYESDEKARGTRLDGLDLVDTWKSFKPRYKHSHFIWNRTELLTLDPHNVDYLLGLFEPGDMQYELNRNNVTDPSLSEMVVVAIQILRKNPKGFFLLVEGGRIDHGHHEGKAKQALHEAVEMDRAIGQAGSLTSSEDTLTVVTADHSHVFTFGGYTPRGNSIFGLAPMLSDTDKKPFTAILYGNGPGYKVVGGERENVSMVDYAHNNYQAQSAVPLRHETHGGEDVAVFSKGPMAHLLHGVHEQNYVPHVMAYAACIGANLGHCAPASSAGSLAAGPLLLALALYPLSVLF
TNAP act hiacc: TNAP activators at high phosphate acceptor level, primary screen, biochemical, luminescence, uHTS; Alkaline phosphatase, tissue-nonspecific isozyme (Homo sapiens), P05186; purified TNAP, CDP-star luminescence, 1 M DEA, 30 min; stronger effect = higher value; 0 = EDTA background, 1 = DMSO-only activity; activation factor at 20 µM; 200,000 tested, under 10 active;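 active means activation factor at least 2 at 20 µM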
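Measured by: Luminescent substrate turnover signal | Test system: Human TNAP | Input: TNAP 1/800 final | Dosing: 20 µM single point | Schedule: 30 min, room temperature | Controls: EDTA wells as negative control, DMSO wells as positive control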
HCT116 bCat-KO: primary screen for growth suppressors in beta-catenin knockout HCT116 cells (colon tumor, human); viability, % at 10 µM; HCT116 beta-catenin knockout viability, CellTiter-Glo, 60 h; stronger effect = lower value; 140,000 compounds, 1.5% hits;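 active means viability at or under a set limit, the compound median less 4 SD, cut at about 6% in these data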;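 further: 0% = Hyamine 1622 control at 20 µM and 100% = untreated cell control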
Lmaj promast: Leishmania major promastigote growth inhibition, primary screen; AID 1063, 2008; Leishmania major promastigotes, resazurin fluorescence viability; inhibition, % at 10 µM; 200,000 compounds, 9% hits; in the data active means inhibition above about 50%;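 further: promastigotes grown with compound for 44 hours at 28 °C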
TNAP inh noacc: human TNAP enzyme inhibitors, primary screen, biochemical, luminescent, no phosphate acceptor, uHTS. purified TNAP, CDP-star luminescence, 30 min. inhibition, % at 20 µM. 200,000 compounds, 0.26% hits. AID 1012, 2008;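 active means tissue-nonspecific alkaline phosphatase inhibition above about 50% at 20 µM in the single-dose screen, limit read from the data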;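 further: 0% = DMSO negative control and 100% = EDTA positive control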
An asterisk follows results filed as active; nt = no result given.

SMILES | PTEN del growth | TNAP inh hi DEA | TNAP act hiacc | HCT116 bCat-KO | Lmaj promast | TNAP inh noacc
CC(C)(C)c1nnc(SCC(=O)c2ccccc2)n(N)c1=O | 100.8 | -2.1 | 1 | 99.9 | -4.8 | -11.4
CCC(CC)C(=O)Nc1cccc(C(=O)Nc2ccc(S(=O)(=O)Nc3ccc(C)cc3)cc2)c1 | 21.6 | -0.5 | 1 | 27.5 | 67.2* | -10.1
OC(CN1CCN(c2ccccc2)CC1)Cn1c2ccccc2c2ccccc21 (stereo not given) | 90.3 | -6.8 | 1.1 | 93.0 | 8.6 | -10.5
COc1cc2c(cc1NC(=O)CN(C)Cc1cccc(OC)c1OC)oc1ccccc12 | 82.0 | -4.7 | 1 | 88.0 | 5.7 | -10.0
CN(C(=O)CO/N=C/c1ccc(Cl)cc1)c1ccccc1 | nt | -5.1 | 1.1 | nt | -0.9 | -4.7
CCCCn1c(=O)[nH]c(=O)c2c1nc(-c1ccc(C)c([N+](=O)[O-])c1)n2CC | nt | -4.7 | 1 | nt | 98.6* | -12.7
O=C(COC(=O)C12CC3CC(CC(C3)C1)C2)Nc1ccc([N+](=O)[O-])cc1Cl | 90.4 | -2.5 | 1 | 93.5 | -4.9 | -15.1
Cc1cc2c(ncn2C)c(NS(=O)(=O)c2ccc(Cl)cc2)c1C | nt | -1.9 | 1 | nt | 14.8 | -25.1
COCCNC(=S)N(Cc1cc2cc(C)ccc2n2nnnc12)C1CCCC1 | nt | -3.1 | 1 | nt | 12.2 | -3.1
Cc1ccc(S(=O)(=O)CCc2nc3ccccc3[nH]2)cc1C | nt | -4.9 | 1 | nt | -1.5 | -15.4
CCO[C@H]1OC(C(=O)NC2CC2)=C[C@@H](c2coc3ccccc3c2=O)[C@@H]1CCCO | nt | -7.2 | 1.1 | nt | -8.2 | -9.7
O=C(COc1ccc(-n2ccnc2)cc1)Nc1cccc(Cl)c1 | nt | -4.7 | 1 | nt | 42.5 | -19.9
N#CC(c1ccccc1)c1ccc(C(=O)c2ccc(F)cc2)cc1 (stereo not given) | 58.4 | -7.0 | 1.1 | 55.7 | 59.9* | -3.6
CC1(C)C2CCC1(C)C(OCC[N+](C)(C)CC(=O)OC1CCCCC1)C2 (stereo not given) | 35.3 | -2.2 | 1 | 48.8 | 99.7* | -1.0
CCOCCCn1c(=N)c(C(=O)NCc2ccc3c(c2)OCO3)cc2c(=O)n3cccc(C)c3nc21 | 4.7 | 0.5 | 1 | 2.8* | 3.9 | 4.8
CCOCCCNCc1ccc(OCCC(C)C)c(OC)c1 | nt | -3.0 | 1 | nt | 85.4* | -18.9
COc1ccccc1CN1C(=O)CN(C2CCCCCC2)C(=O)C1c1ccc(F)cc1 (stereo not given) | 65.2 | -0.3 | 1 | 80.7 | 19.3 | -0.4
C=CCNC(=S)Nc1ccc(N2CCOCC2)c(S(=O)(=O)Nc2ccccc2Cl)c1 | nt | -1.5 | 1 | nt | 28.1 | -23.8
COc1cc(S(=O)(=O)Nc2cccc(C)c2)ccc1NC(=O)c1cccnc1 | 77.5 | 5.3 | 0.9 | 80.5 | 49.4 | -5.5
CC1CN(C2CCN(C(=O)COc3ccc(Cl)cc3)CC2)CC(C)O1 (stereo not given) | 91.7 | -0.3 | 1 | 84.9 | 91.5* | 1.3
CCC1CCCCN1C1Sc2ccc(C(=O)OC)cc2NC1=O (stereo not given) | 84.8 | -4.4 | 1 | 87.1 | 100.2* | -6.5
Cc1cccc(NC(=O)C2CCN(S(=O)(=O)c3cccc4nsnc34)CC2)n1 | 89.4 | -2.6 | 1 | 90.7 | 5.2 | -8.1
CCN(CC)c1ccc(/C=N/NC(=S)NCc2ccccc2)c(O)c1 | 15.3 | 5.4 | 0.9 | 19.8 | 3.4 | -152.3
N#Cc1ccc(NC(=S)NCCN2CCOCC2)cc1 | nt | 4.4 | 1 | nt | 5.7 | 2.2
CC(C)CC(NC(=O)C(NC(=O)C(Cc1ccc(OCc2ccccc2)cc1)NC(=O)OC(C)(C)C)C(C)C)C(N)=O (stereo not given) | 12.2 | 0.8 | 1 | 5.5* | 8.6 | -16.9
O=C(/C=C\c1ccc2c(c1)OCO2)Nc1nnc(SCC(=O)OCc2ccccc2)s1 | 95.7 | 1.3 | 1 | 90.6 | 91.7* | 6.0
O=C(NC1CCCCCC1)c1ccc(CN2CCOCC2)cc1 | 86.3 | 0.2 | 1 | 97.0 | 59.3* | -5.0
O=C(C1CC=CCC1)N1CCC(CO)(Cc2ccc(Cl)cc2)CC1 (stereo not given) | nt | -5.3 | 1.1 | nt | 15.8 | -8.1
Cc1cc(NS(=O)(=O)c2ccc(NC(=O)c3cc4cc(Br)ccc4oc3=O)cc2)no1 | nt | 6.9 | 0.9 | nt | -11.4 | -5.0
COc1cc2cccc(OC)c(=O)c2c(O)c1OC | 104.3 | 1.2 | 1 | 108.3 | 4.3 | 11.0
